Series [1] deals with T1, Protein cereblon/Tyrosine-protein kinase BTK (Homo sapiens) (UniProt Q06187+Q96SW2). In words: PROTAC activity at CRBN/ BTK in human Ramos cells assessed as induction of BTK degradation at 30 nM incubated for 24 hrs by immunoblot analysis. Format: cell-based. Summed up: (§1)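 Ramos cells in supplemented RPMI 1640 were plated at 3×10^5 cells/well and treated with compound for 24 h. Lysates in SDS sample buffer were heated at 100 °C for 15 min and run on 10% SDS-PAGE, then transferred to PVDF. Membranes were probed overnight at 4 °C for BTK, GSPT1 and β-actin.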
T1 sequence (Q06187 2-659 limits assumed): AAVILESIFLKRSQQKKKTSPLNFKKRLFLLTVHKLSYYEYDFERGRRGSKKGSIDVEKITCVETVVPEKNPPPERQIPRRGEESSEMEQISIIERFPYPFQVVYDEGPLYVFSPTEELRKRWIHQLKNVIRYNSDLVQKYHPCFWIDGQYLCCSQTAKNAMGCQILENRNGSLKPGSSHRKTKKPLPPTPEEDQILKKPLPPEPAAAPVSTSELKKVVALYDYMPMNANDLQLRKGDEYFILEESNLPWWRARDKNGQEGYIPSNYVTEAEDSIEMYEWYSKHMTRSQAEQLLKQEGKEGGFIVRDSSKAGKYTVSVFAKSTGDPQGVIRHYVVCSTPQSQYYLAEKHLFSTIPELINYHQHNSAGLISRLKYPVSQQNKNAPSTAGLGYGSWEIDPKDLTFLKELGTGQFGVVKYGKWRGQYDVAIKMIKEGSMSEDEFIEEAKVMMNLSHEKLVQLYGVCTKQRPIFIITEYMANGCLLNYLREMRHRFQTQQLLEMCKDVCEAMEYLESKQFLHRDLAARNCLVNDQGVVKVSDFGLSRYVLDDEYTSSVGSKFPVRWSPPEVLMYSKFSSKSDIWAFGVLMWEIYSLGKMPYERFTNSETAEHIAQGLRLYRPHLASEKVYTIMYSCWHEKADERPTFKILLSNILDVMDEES
T1 sequence (Q96SW2 whole entry partner): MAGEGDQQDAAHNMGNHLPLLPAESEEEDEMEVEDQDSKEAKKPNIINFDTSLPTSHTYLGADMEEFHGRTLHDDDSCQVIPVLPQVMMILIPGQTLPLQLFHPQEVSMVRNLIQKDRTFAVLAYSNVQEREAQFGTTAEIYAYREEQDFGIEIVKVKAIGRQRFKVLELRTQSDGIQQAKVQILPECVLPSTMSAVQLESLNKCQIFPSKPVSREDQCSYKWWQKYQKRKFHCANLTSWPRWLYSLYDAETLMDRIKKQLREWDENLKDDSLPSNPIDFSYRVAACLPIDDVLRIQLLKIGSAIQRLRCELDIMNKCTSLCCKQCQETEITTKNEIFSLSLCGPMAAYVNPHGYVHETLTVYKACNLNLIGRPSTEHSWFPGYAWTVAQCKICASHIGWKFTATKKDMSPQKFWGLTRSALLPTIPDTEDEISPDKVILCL
Background: In western blotting, separated proteins are transferred to a membrane and probed.

Series [2] has as its target T1, Protein cereblon/Tyrosine-protein kinase BTK (Homo sapiens). In words: PROTAC activity at CRBN/ BTK in human Ramos cells assessed as induction of BTK degradation at 100 nM incubated for 24 hrs by immunoblot analysis relative to control. Format: cell-based. Put shortly: as §1
For series [3] the target is unchanged. As to the kind of experiment: PROTAC activity at CRBN/ BTK in human DOHH-2 cells assessed as induction of BTK degradation at 1.2 to 300 nM incubated for 24 hrs by immunoblot analysis. It counts as cell-based. The note with it: dose 1.2-300 nM. Summed up:
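DOHH2 cells were grown in RPMI 1640 with 10% FBS, 1% penicillin-streptomycin, 1% nonessential amino acids and 50 µM 2-mercaptoethanol at 37 °C under 5% CO₂. Cells were treated with compound at various concentrations, lysed in SDS buffer and separated on 10% SDS-PAGE. Blots were transferred to PVDF and probed for BTK, with β-actin as loading control.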

Series [4] can be described thus: Solubility in DMSO:Cremophor EL:1xPBS mixture at 10 mg/ml. It counts as physicochemical.
Series [5] in a line: Solubility in DMSO:Cremophor EL:1xPBS mixture at 10 mg/ml incubated for 7 days. It counts as physicochemical. The note with it: 168 h, time 7 day.
The nature of series [6]: Apparent permeability across apical to basal side in MDCK-II cells at 10 uM measured for 120 mins by LC-MS/MS analysis. Format: ADME, cell-based, Canis lupus familiaris. The note with it: dog. Put shortly: (§2)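 MDCK monolayers were grown on Transwell inserts (5 x 10^4 cells/cm²) and used at day 5. Compound at 10 μM in HBSS with 10 mM Hepes, pH 7.40, was dosed apically or basolaterally and incubated at 37±1 °C. Lucifer yellow passage below 1% confirmed monolayer integrity.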

Series [7] can be described thus: Apparent permeability across basal to apical side in MDCK-II cells at 10 uM measured for 120 mins by LC-MS/MS analysis. It counts as ADME, cell-based, Canis lupus familiaris. Particulars: dog. Put shortly: as §2
A short description of series [8]: Apparent permeability across apical to basal side in MDCK-II cells assessed as compound recovery at 10 uM measured for 120 mins by LC-MS/MS analysis. It counts as ADME, cell-based, Canis lupus familiaris. The note with it: dog, read-out: Drug recovery. Summed up: (§3)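 MDCK monolayers were grown on Transwell inserts (5 x 10^4 cells/cm²) and used at day 5. Compound at 10 μM in HBSS with 10 mM Hepes, pH 7.40, was dosed apically or basolaterally and incubated at 37±1 °C. Receiver and donor samples were taken at 120 min and quantified by LC-MS/MS against an internal standard. Lucifer yellow passage below 1% confirmed monolayer integrity.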

Series [9] in a line: Apparent permeability across basal to apical side in MDCK-II cells assessed as compound recovery at 10 uM measured for 120 mins by LC-MS/MS analysis. Particulars: dog, read-out: Drug recovery. It counts as ADME, cell-based, Canis lupus familiaris. Put shortly: as §3
Series [10] in a line: Stability in mouse liver microsomes assessed as half life at 1 uM preincubated for 10 mins followed by reaction initiation measured upto 60 mins in presence of NADPH. Particulars: time < 70 min. It counts as ADME, Microsome. Put shortly:
(§4)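 Compound at 1 μM final was incubated with 0.5 mg/mL mouse, rat, dog, monkey or human liver microsomes in 100 mM PBS, pH 7.4, with 1 mM NADPH at 37 °C after a 10 min preincubation. Reactions were stopped at 0, 5, 15, 30 and 60 min with ice-cold acetonitrile containing tolbutamide. Supernatants were taken for bioanalysis.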

Series [11] is described as follows: Stability in mouse liver microsomes assessed as intrinsic clearance measured per mg protein at 1 uM preincubated for 10 mins followed by reaction initiation measured upto 60 mins in presence of NADPH. It counts as ADME, Microsome. Particulars: time < 70 min, read-out: CLH. Summed up: as §4
(In general: Microsomes from liver hold many membrane-bound enzymes, among them those of drug oxidation.)

The nature of series [12]: Stability in rat liver microsomes assessed as half life at 1 uM preincubated for 10 mins followed by reaction initiation measured upto 60 mins in presence of NADPH. Format: ADME, Microsome. Particulars: time < 70 min. Summed up:
as §4

The nature of series [13]: Stability in rat liver microsomes assessed as intrinsic clearance measured per mg protein at 1 uM preincubated for 10 mins followed by reaction initiation measured upto 60 mins in presence of NADPH. Format: ADME, Microsome. Particulars: time < 70 min, read-out: CLH. Summed up: as §4
Series [14] is described as follows: Stability in dog liver microsomes assessed as half life at 1 uM preincubated for 10 mins followed by reaction initiation measured upto 60 mins in presence of NADPH. Format: ADME, Canis lupus familiaris, Microsome. Particulars: time < 70 min. Summed up: as §4
A short description of series [15]: Stability in dog liver microsomes assessed as intrinsic clearance measured per mg protein at 1 uM preincubated for 10 mins followed by reaction initiation measured upto 60 mins in presence of NADPH. Format: ADME, Canis lupus familiaris, Microsome. The note with it: time < 70 min, read-out: CLH. Put shortly:
as §4

Series [16] in a line: Stability in monkey liver microsomes assessed as half life at 1 uM preincubated for 10 mins followed by reaction initiation measured upto 60 mins in presence of NADPH. It counts as ADME, Macaca mulatta, Microsome. Particulars: rhesus monkey, time < 70 min. Summed up: as §4
Series [17] is described as follows: Stability in monkey liver microsomes assessed as intrinsic clearance measured per mg protein at 1 uM preincubated for 10 mins followed by reaction initiation measured upto 60 mins in presence of NADPH. Format: ADME, Macaca mulatta, Microsome. The note with it: rhesus monkey, time < 70 min, read-out: CLH. Summed up:
as §4

Series [18] is described as follows: Stability in human liver microsomes assessed as half life at 1 uM preincubated for 10 mins followed by reaction initiation measured upto 60 mins in presence of NADPH. Format: ADME, Microsome. The note with it: time < 70 min. Put shortly:
as §4

A short description of series [19]: Stability in human liver microsomes assessed as intrinsic clearance measured per mg protein at 1 uM preincubated for 10 mins followed by reaction initiation measured upto 60 mins in presence of NADPH. Format: ADME, Microsome. The note with it: time < 70 min, read-out: CLH. Summed up:
as §4

Series [20] in a line: Half life in BALB/c mouse at 2 mg/kg, iv measured for 24 hrs by LCMS analysis. Format: ADME, organism-based. The note with it: in vivo. Put shortly:
(§5)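 Male Balb/c mice, 9 per group, dosed intravenously at 2 mg/kg. Blood was drawn into EDTA-K2 tubes at 0.083, 0.25, 0.5, 1, 2, 4, 6, 8 and 24 h. Plasma was separated by centrifugation at 2000 g for 10 min and precipitated with acetonitrile containing tolbutamide internal standard. Analysis was by LC-MS on a polar C18 column with a water/acetonitrile 0.1% formic acid gradient.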

Series [21] can be described thus: Clearance in BALB/c mouse at 2 mg/kg, iv measured for 24 hrs by LCMS analysis. It counts as ADME, organism-based. Particulars: in vivo. Summed up: as §5
The nature of series [22]: AUClast in BALB/c mouse at 2 mg/kg, iv measured for 24 hrs by LCMS analysis. Format: ADME, organism-based. Further details: time 24 hrs, dose 2 mg/kg, route iv. The note with it: in vivo. Put shortly: as §5
The nature of series [23]: Apparent volume of distribution in BALB/c mouse at 2 mg/kg, iv measured for 24 hrs by LCMS analysis. Format: ADME, organism-based. The note with it: in vivo, read-out: Vz. Summed up:
as §5

Series [24] is described as follows: Half life in BALB/c mouse at 5 mg/kg, po measured for 24 hrs by LCMS analysis. Format: ADME, organism-based. The note with it: in vivo. Summed up: (§6)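 Male Balb/c mice, 9 per group, dosed intragastrically at 5 mg/kg; the same compounds were also given iv at 2 mg/kg. Blood was drawn into EDTA-K2 tubes at 0.25, 0.5, 1, 2, 4, 6, 8 and 24 h. Plasma proteins were precipitated with acetonitrile containing tolbutamide. Quantification was by LC-MS on a C18 column with a formic acid water/acetonitrile gradient.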

Series [25] can be described thus: AUClast in BALB/c mouse at 5 mg/kg, po measured for 24 hrs by LCMS analysis. Format: ADME, organism-based. Further details: dose 5 mg/kg, time 24 hrs, route po. Particulars: in vivo. Put shortly: as §6
A short description of series [26]: Cmax in BALB/c mouse at 5 mg/kg, po measured for 24 hrs by LCMS analysis. Format: ADME, organism-based. Further details: dose 5 mg/kg, time 24 hrs, route po. Particulars: in vivo. Put shortly: as §6
Series [27] in a line: Tmax in BALB/c mouse at 5 mg/kg, po measured for 24 hrs by LCMS analysis. Format: ADME, organism-based. The note with it: in vivo. Summed up: as §6
Series [28] can be described thus: Oral bioavailability in BALB/c mouse at 5 mg/kg measured for 24 hrs by LCMS analysis. It counts as ADME, organism-based. Particulars: in vivo. Put shortly:
as §6

The target of series [29] is T1, Protein cereblon/Tyrosine-protein kinase BTK (Homo sapiens). In words: PROTAC activity at CRBN/ BTK in human Ramos cells assessed as induction of BTK degradation at 250 nM incubated for 24 hrs by immunoblot analysis relative to control. It counts as cell-based. Put shortly:
as §1

The target is the same in series [30]. In words: PROTAC activity at CRBN/ BTK in human Ramos cells assessed as induction of BTK degradation at 500 nM incubated for 24 hrs by immunoblot analysis relative to control. Format: cell-based. Summed up:
as §1

The text below walks through data of ChEMBL document CHEMBL5329164, “Design, synthesis, and evaluation of BTK-targeting PROTACs with optimized bioavailability in vitro and in vivo” (RSC Med Chem, 2023).

Each structure is given as a SMILES string. The source made the active and inactive calls. The rule behind the calls is not given here.

Usually Papp A→B stands for the apparent permeability from the apical to the basolateral side of a cell layer. The term Papp B→A denotes how fast a substance crosses the layer from the basolateral side. Usually half-life stands for the time in which the quantity being followed falls by half. For orientation: clearance means a measure of how efficiently the substance is removed, as volume per time. In general, AUC(0-t) refers to exposure summed from dosing to a finite time, without extrapolation to infinity. Usually Cmax stands for the highest concentration seen after dosing. By Tmax is commonly meant the time at which the peak concentration occurs. The term bioavailability denotes the share of a dose that reaches the circulation, judged against a reference dose that is usually intravenous.

For the compound `Nc1ncnc2c1c(-c1ccc(Oc3ccccc3)cc1)nn2[C@@H]1CCCN(C(=O)c2ccc(CNc3ccc4c(c3)C(=O)N(C3CCC(=O)NC3=O)C4=O)cc2)C1` (stereo not given in full), the Activity in [1] is 20.7%; in series [2], 18.3%. Besides, the outcome in series [3] was Active. The solubility entry in series [4] and in series [5] was “Soluble” throughout. In series [6], the Papp A→B at 2 h, 10 µM was 0.016 ×10⁻⁶ cm/s. Further, the Papp B→A at 2 h, 10 µM in series [7] is 0.01 ×10⁻⁶ cm/s. For the same compound, the recovery at 2 h, 10 µM was found to be 111% in [8] and 116% in series [9]. For the same compound, the half-life at 1 µM amounted to 2.26 h in series [10]; 3.02 h in series [12]; 4.24 h in series [14]; 5.11 h in series [16]; 2.35 h in [18]. For the same compound, the microsomal CLint at 1 µM in series [11] was 10.2 µL/min/mg; in series [13], 7.66 µL/min/mg; in [15], 5.45 µL/min/mg; in [17], 4.52 µL/min/mg; in [19] it was 9.83 µL/min/mg. Moreover, the values for the half-life in [20] and in series [24] were 0.98 h and 0.52 h, respectively. In [21], this compound had a clearance of 11.8 mL/min/kg. In addition, the values for the AUC(0-t) at 24 h in series [22] and in [25] were 2810 ng·h/mL and 336 ng·h/mL, respectively. Also, the Vd in series [23] was found to be 0.998 L/kg. In [26], the highest level (Cmax) was 252 ng/mL. In addition, in series [27], the Tmax is 0.5 h. In [28], the bioavailability is 4.78%.

On to `Nc1ncnc2c1c(-c1ccc(Oc3ccccc3)cc1)nn2[C@@H]1CCCN(C(=O)c2ccc(-c3ccc(Nc4ccc5c(c4)C(=O)N(C4CCC(=O)NC4=O)C5=O)cc3)cc2)C1` (stereo not given in full), for which the values for the Activity in series [29] and in series [30] were 38.4% and 38.8%, respectively.
